High-throughput results from PubChem.
Insulin prom act: TRM-6 insulin promoter activation. TRM-6 cells (human fetal islet line), insulin promoter eGFP reporter, imaging; plate-scaled: unstimulated 0, stimulated control 100. activation, % at 2 µM. hit rate 0.81% among 130,000. AID 1296;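 active = activation at 2 µM above a set limit, confirmed on inspection of the cell images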;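 note: share of cells whose green reporter signal exceeds an intensity cutoff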
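Test system: TRM-6 insulin promoter–eGFP reporter cells / Quantity: 1,000 cells per well / Reagent: tamoxifen inducer, 0.75 µM, in seeding medium / Compound dosing: 2 µM final, single concentration / Schedule: overnight tamoxifen, then two-day compound incubation at 37 °C / Measured by: automated fluorescence imaging of paraformaldehyde-fixed, Hoechst-counterstained cells, green channel / Read-out: percent activation from GFP-positive cell fraction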
The depositor's hits bear a star. The sample as a whole holds a higher share of hits than the screen did.

SMILES | Insulin prom act
CCCN(Cc1ccccc1)C(=S)Nc1ccc(SC(F)F)cc1 | -8
OCCc1ccc(-c2ccc(Cl)cc2)o1 | 450*
COc1ccc(-n2c(Cc3cccn3C)nnc2SCC(=O)Nc2ccc3c(c2)OCO3)cc1 | 12
Cc1nn(CC(=O)O)c(=O)c2ccccc12 | -9
Cc1ccc(-c2nnn(CC(=O)N(c3cccc(F)c3)C(C(=O)NC3CCCC3)c3ccco3)n2)o1 (configuration not stated) | 4
O=C(O)c1cc(S(=O)(=O)Nc2ccc3c(c2)OCCO3)c(Cl)cc1Cl | 150*
O=C(NC(Cc1ccccc1)c1ccc2c(c1)OCCCO2)c1ccc(F)cc1 (configuration not stated) | 0
COC(=O)c1cn(C(=O)OC)c2ccccc12 | 226
N#CC1=C(N)Oc2cc(N)ccc2C1C1CCCCC1 (configuration not stated) | 333
N#CCC(=O)NCCCOC(=O)Nc1ccc(Cl)c(Cl)c1 | 9
COc1ccccc1CNC(=O)C1CCCN(S(C)(=O)=O)C1 (configuration not stated) | -7
CCOC(=O)N1CCC(NC(=O)c2cc(S(=O)(=O)N3CCCCC3)ccc2F)CC1 | -3
Cn1c(=O)c2cc(S(=O)(=O)N3CCC(c4ccccc4)CC3)ccc2n(C)c1=O | 6
CC(=O)Nc1cc(ON=C(C)C)cc([N+](=O)[O-])c1 | 193
COc1cccc(C(=O)NC(=S)Nc2ccc(N(C)C)cc2)c1 | -9
Cc1cccc(OCCCC(=O)NC(C)c2ccccc2)c1 (configuration not stated) | 85*
O=C(COC(=O)c1ccc(F)cc1F)NC1CC1 | 0
CCCOc1c(Cl)cc(C(=O)Nc2ccc3c(c2)OCO3)cc1OCC | 4
COc1ccc(OC)c(/C=N/NC(=O)CCCC(=O)Nc2cccc(Br)c2)c1 | 7
Cn1c(CO)cnc1SCc1ccc(Cl)cc1 | 7
COc1ccc(N2CCN(Cc3nc4ccccc4c(=O)[nH]3)CC2)cc1 | 579*
CCCC(=O)Nc1ccc(Cl)c(NC(=O)C(C)(C)C)c1 | 790*
Cc1occc1C(=O)NNC(=S)NCc1ccccc1 | 0
CCn1c(CSCc2ccc(F)cc2)nnc1SCC(=O)N1CCN(c2ccccc2)CC1 | 95*
N#CCCn1cc(/C=C2\NC(=S)N(c3ccccc3)C2=O)c(-c2ccc(-c3ccccc3)cc2)n1 | 6
SMILES | Insulin prom act
CN=C1CC(C)(C)CC(=O)/C1=C(/O)CCC(=O)NC | 0
CC/C(=N\NS(C)(=O)=O)c1ccccc1 | -8
COc1ccc(-c2nc(NC(=O)c3[nH]c(C)c(C(C)=O)c3C)sc2C)cc1 | -8
O=C(c1ccc(Cl)cc1)c1c[nH]c(C(=O)NNc2cccc(Cl)n2)c1 | 431*
Cc1cc(NC(=O)COC(=O)c2oc3c(ccc4ccccc43)c2C)no1 | 415*
C=CCN1N=C(c2ccc(Cl)s2)CSC1=O | 4
O=C(O)CSc1nc(C(F)(F)F)cc(=O)n1-c1ccccc1 | 0
O=C(Cn1c(=O)sc2ccccc21)Nc1ccc(O)cc1 | -7
S=c1[nH]c(-c2ccc(Br)cc2)cn1CCc1ccccc1 | 0
CCOC(=O)C1CCCN(C(=O)c2cc(-c3ccccc3)on2)C1 (configuration not stated) | 32
Cc1ccccc1NC(=O)C1CCCN1C(=O)NC1CCCCC1 (configuration not stated) | 9
COCc1cc(C)nc(N2CCc3ccccc32)c1C#N | 0
O=C(CCc1nc(-c2ccccc2)no1)Nc1cc(C(F)(F)F)ccc1Cl | -5
CS(=O)(=O)N(CC(=O)NCc1ccccn1)c1ccc2c(c1)OCCO2 | 37
CCOC(=O)c1ccccc1NC(=O)C(C)Oc1ccccc1 (configuration not stated) | -6
CC1CC(C)CN(C(=S)NC2CCCCC2)C1 (configuration not stated) | 0
Clc1ccc(CN2C3=NCCCN3c3ccccc32)cc1 | 136*
O=C(NCc1ccccn1)c1c(Cl)cccc1Cl | -7
O=C(Nc1cccc2nsnc12)c1ccc(-c2cccc(Cl)c2)o1 | -3
CN(C)c1nc(NC(C)(C)C)nc(SCC(=O)Nc2ccccc2)n1 | -80
COc1ccc(C(=O)Nc2cc(C(C)=O)c(/C=C/N(C)C)oc2=O)cc1 | -3
Cc1ccc(-c2nc(C(=O)O)cs2)cc1 | 146
N#CC1=C(N)SC(N)=C(C#N)C1c1ccoc1 | 32
COc1ccccc1N1CCN(c2cc(N3CCCC3)nc(C)n2)CC1 | 0
N#CCCN(Cc1cccnc1)C(=S)Nc1ccc(OC(F)F)cc1 | 109
O=C(Nc1c2c(nc3ccccc13)CCCC2)c1cccc([N+](=O)[O-])c1 | 380*
